An excerpt weighted towards active compounds, which were near 2.5% of everything screened.
UHRF1 MBD2 ctr – UHRF1 methylated DNA binding inhibitors, primary screen, counter-screen for MBD2 inhibitor project, biochemical, TR-FRET, human UHRF1, single concentration; UHRF1 binding to methylated oligo; inhibition, % at 4.4 µM; 370,000 compounds, 0.75% hits; AID 687016, 2013; in the data active = inhibition above about 21%;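 note: UHRF1 SRA domain binding a hemimethylated CpG hairpin DNA probe; 0% = median of test compound wells and 100% = reference inhibitor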
Arr AP2 block – inhibitors of beta-arrestin/AP2 binding, primary screen, biochemical, GPCR trafficking, flow cytometry; FITC-arrestin peptide / GST-AP2 beads; AP2 beta2 appendage carries R879A mutation; inhibition, % at 10 µM; 340,000 compounds, 0.31% hits; beta-arrestin 1 C-terminal peptide binding to AP2 beta2-adaptin appendage (human);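 active = inhibition above a set limit, near 3 SD of compounds lacking own fluorescence, cut at about 54% in these data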;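 note: plate controls were DMSO wells for no effect and 5 µM unlabelled arrestin peptide for full effect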
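System: GST-AP2 R879A glutathione beads | Also added: FITC-arrestin peptide, 50 nM | Times: 12 min plus 1 h, RT | Signal: Bead flow cytometry, FITC channel | Buffer or medium: PBS with 0.05% Tween 20 and 0.1% BSA | Read-out basis: Percent drop in bead-associated FITC signal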
Rin1 Abl inh – inhibitors of Rin1-Abl protein binding, primary screen, biochemical, TR-FRET; Tyrosine-protein kinase ABL1 (Homo sapiens) + Ras and Rab interactor 1 (Homo sapiens), …; inhibition, % at 7.35 µM; 360,000 compounds, 0.4% hits; AID 588664, 2011; in the data active = inhibition above about 5%, passing the limit was not always enough
B2AR ag – beta2AR agonists driving receptor internalization, primary screen, cell-based, FAP fluorogen, flow cytometry; response, % (no concentration beside the values); AID 504454, 2011; Am2.2-beta2AR cells; 340,000 compounds, 0.43% hits;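 active = response above a set limit, near 3 SD of response in nonfluorescent compounds, cut at about 42% in these data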
Target sequence (P07550 whole entry, looked up): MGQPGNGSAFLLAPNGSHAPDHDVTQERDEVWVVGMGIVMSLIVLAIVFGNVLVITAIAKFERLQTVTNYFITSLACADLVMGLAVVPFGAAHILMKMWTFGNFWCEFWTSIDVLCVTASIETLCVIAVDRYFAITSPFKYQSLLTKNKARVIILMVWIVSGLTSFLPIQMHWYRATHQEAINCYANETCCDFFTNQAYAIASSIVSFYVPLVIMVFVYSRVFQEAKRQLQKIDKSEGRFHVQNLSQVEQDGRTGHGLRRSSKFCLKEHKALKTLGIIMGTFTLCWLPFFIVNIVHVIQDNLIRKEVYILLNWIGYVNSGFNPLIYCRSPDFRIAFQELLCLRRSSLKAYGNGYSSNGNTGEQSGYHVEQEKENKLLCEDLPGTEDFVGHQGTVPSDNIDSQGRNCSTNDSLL
MBD2 inh – inhibitors of MBD2 binding to methylated DNA, primary screen, biochemical, TR-FRET, DNA-binding domain, human; AID 686964, 2013; Methyl-CpG-binding domain protein 2 (Homo sapiens), Q9UBB5; MBD2 binding to methylated oligonucleotide; inhibition, % at 4.4 µM; 370,000 compounds, 0.31% hits; in the data active = inhibition above about 13%
ABHD5-PLIN5 inh – ABHD5-PLIN5 interaction inhibitors, primary screen, cell lysate, split luciferase complementation, luminescence; Split G. princeps luciferase complementation, 4 h; Perilipin-5 (Homo sapiens) + 1-acylglycerol-3-phosphate O-acyltransferase ABHD5 (Homo …; inhibition, % at 4 µM; 360,000 compounds, 0.78% hits;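 active = inhibition above the mean inhibition across every tested compound plus 3 SD, cut at about 22% in these data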;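 note: 0% = DMSO only wells and the 100% control is not disclosed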
* hit, by the source's call; . = no result shown.

SMILES | UHRF1 MBD2 ctr | Arr AP2 block | Rin1 Abl inh | B2AR ag | MBD2 inh | ABHD5-PLIN5 inh
O=C(Nc1ccc(Oc2ccccc2)cc1)C1CCCN1S(=O)(=O)c1cccc2cccnc12 (centres undefined) | -4 | . | . | . | -6 | .
COc1ccc(C(=O)Cn2nnc(-c3ccccc3-n3cnnn3)n2)cc1 | 34* | 18 | 2 | -4 | 0 | 4
Cc1ccc(-c2nc3c4ccccc4ccn3c2Cc2ccccc2)cc1 | 21* | . | -2 | . | 8 | 4
Cc1ccc(Cc2c(-c3ccc(C)cc3)nc3cc(C)ccn23)cc1 | 23* | . | -1 | . | 6 | -7
Cc1nc(N(C)C)c2sc(=S)n(C)c2n1 | 27* | -4 | 1 | 2 | -1 | 2
C=CC[C@@H]1NN2C(=O)[C@@H](CCc3ccccc3)[C@@H]3c4ccccc4C=NN3[C@@H]2c2ccccc21 | 83* | . | . | . | 5 | .
CCn1nc(C)cc1-c1nnc(SCC(=O)Nc2ccccc2)n1CCCOC | -2 | 34 | -1 | 1 | 3 | 3
CC(C)C[C@@H]1COc2cccc(F)c2S(=O)(=O)N1C | 0 | . | . | . | -4 | .
O=Cc1ccc(N2CCCC2)c([N+](=O)[O-])c1 | -5 | -10 | -5 | -8 | -2 | 6
C=CCN1[C@@H](C)[C@H](c2ccccc2)Oc2cccc(N3CCCC(C)C3)c2S1(=O)=O (some centres undefined) | 23* | . | . | . | 7 | .
N#C/C(=C/c1ccc(N2CCCCC2)o1)c1cccc(F)c1 | -4 | 8 | -1 | -71 | -3 | 20
N#Cc1ccc(C(C(=O)NC2CCCCC2)n2c(=O)c(-c3cc4ccccc4[nH]3)nc3ccccc32)cc1 (centres undefined) | -1 | . | . | . | 0 | -7
Cc1c(NC(=O)/C=C/c2cn(-c3ccccc3)nc2-c2ccc(F)cc2)c(=O)n(-c2ccccc2)n1C | 47* | 0 | 4 | 19 | -4 | 11
O=C(NN=C1CCN(Cc2ccccc2)CC1)C(O)c1ccccc1 (centres undefined) | 49* | -1 | 2 | 2 | -2 | -4
Cc1occc1-c1nnc(SCC(=O)N2CCCc3ccccc32)n1Cc1ccco1 | 22* | -9 | -1 | -3 | 4 | 5
COc1ccc(Cl)cc1-c1cc(C(=O)NC2CCCCC2)[nH]n1 | -1 | . | 1 | . | -1 | -1
O=C(NCc1cccnc1)C(=O)Nc1ccc([N+](=O)[O-])cc1 | 22* | -1 | -8 | -1 | 1 | -1
CCCCNS(=O)(=O)CC1NCc2cc(OC)ccc21 (centres undefined) | -6 | . | . | . | -10 | .
CCn1nc(C)c(C2C(C#N)=C(N)OC3=C2C(=O)CCC3)c1C (centres undefined) | 1 | -6 | -1 | -2 | 2 | 2
O=[N+]([O-])c1ccc(N2CCN(c3ccccc3)CC2)nc1 | 3 | 14 | -1 | 5 | 4 | -7
O=c1c2cc(F)ccc2sn1-c1ccccc1 | 1 | 30 | 4 | -11 | 1 | 99*
CSc1nccc(-c2nn(-c3ccc(C)cc3)ccc2=O)n1 | 23* | -5 | -1 | -9 | 9 | -3
COC(=O)[C@H](CC1(c2cn(S(=O)(=O)CC[Si](C)(C)C)c3ccccc23)C(=O)Nc2ccccc21)NC(=O)OC(C)(C)C (some centres undefined) | 4 | . | . | . | 0 | .
Cc1ccc(Cl)cc1N1CCN(C2CCCCC2NS(=O)(=O)c2ccccc2)CC1 (centres undefined) | . | -6 | 4 | -3 | . | -5
Nc1c(N2CCOCC2)cc(Cl)c2nonc12 | -22 | 9 | -11 | 46* | -15 | -13
SMILES | UHRF1 MBD2 ctr | Arr AP2 block | Rin1 Abl inh | B2AR ag | MBD2 inh | ABHD5-PLIN5 inh
CCC(=O)OCCNc1cc(Sc2nccn2C)c2nonc2c1[N+](=O)[O-] | -8 | 17 | -5 | 83* | -16 | 7
Cc1cccc(NC(=O)Nc2cccnc2)c1C | 2 | -10 | 3 | -1 | -5 | 3
CC1CCN(S(=O)(=O)c2cccc(C(=O)NNC(=O)c3ccco3)c2)CC1 | 30* | 0 | -1 | -9 | 5 | -3
COC(=O)[C@]12C[C@H](CC(=O)NCc3cccs3)C(=O)N(Cc3ccc4c(c3)OCO4)C1=C[C@H](C(C)C)O[C@@H]2C1CC1 | -2 | . | . | . | -1 | .
COc1ccc(OC)c(S(=O)(=O)N2CCC(C(=O)NCc3cccs3)CC2)c1 | 2 | . | . | . | -1 | .
CCN(CC)c1ccc(S(=O)(=O)N2CCCCC2)cc1NC(=O)C1CCC1 | 2 | 34 | -2 | -3 | 6 | 2
O=C(c1cscn1)N1CCC(Oc2cccnc2)CC1 | 0 | . | . | . | -1 | .
Cc1c(C)n(C(=O)CSc2nc3ccccc3[nH]2)c2ccccc12 | 47* | 9 | -1 | 3 | 9 | 6
O=C(Nc1ccc2c(c1)OCCO2)c1ccc2ccccc2n1 | 22* | 12 | 3 | 6 | -6 | 2
O=C(CCn1nnc(-c2cccs2)n1)NCc1cccs1 | 0 | . | . | . | 2 | .
COc1cc2c(cc1OC)C(SC)=NC1(CCCC1)C2 | 27* | 5 | 4 | 24 | 10 | -5
O=C(Nc1ccc2c(c1)N(Cc1ccccc1)C(=O)c1ccccc1S2)NC1CC1 | 0 | 8 | -1 | 3 | -4 | -6
C=C1C2(C(=O)NCc3ccco3)CCC(C2)C1(C)C (centres undefined) | 22* | 5 | 0 | -4 | 3 | 2
Nc1cccc2cc(S(=O)(=O)O)ccc12 | 47* | 1 | 1 | 2 | 6 | -11
CCCCNC(=O)C[C@H]1C[C@@]2(C(=O)OC)C(=C[C@H](C(C)C)O[C@@H]2C2CC2)N(CCc2ccc(OC)c(OC)c2)C1=O | -1 | . | . | . | 0 | .
COc1ccc(NC(=O)C(C)(C)Oc2ccc(Cl)cc2)cn1 | -2 | 0 | 1 | -6 | -2 | 0
Cc1ccc(-n2c(SCc3cccc(F)c3)nc3sc4c(c3c2=O)CCCC4)cc1 | -1 | . | . | . | -3 | .
Cc1ccn2c(Cc3ccccc3)c(-c3ccccc3)nc2c1 | 21* | . | -1 | . | 8 | -9
CCOc1ccc(Cl)cc1-c1cc(C(=O)NC2CCCCC2)[nH]n1 | 79* | . | -3 | . | -1 | 3

Source: PubChem BioAssay
